ChEMBL document CHEMBL3351414, “Novel 9'-substituted-noscapines: synthesis with Suzuki cross-coupling, structure elucidation and biological evaluation” (Eur J Med Chem, 2014)
Active and inactive are the calls of the source. The rule behind the calls is not given here.

What was measured:
HeLa [1] = test: Induction of apoptosis in human HeLa cells assessed as viable cells at 25 uM after 24 hrs using Annexin-V/PI staining by flow cytometry (reference value: 86.7 %); format: functional; conditions: read-out: Activity
[2] = Antiproliferative activity against human RS4:11 cells assessed as reduction in cell viability after 72 hrs by MTT assay; format: functional, cell-based; conditions: RS4-11, 72 h
Summary of the method: (§1)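 Cells kept in RPMI-1640 (Jurkat, SEM, RS4;11) or DMEM (A549, HeLa, IGROV-1, HT-29) with 10% FBS plus penicillin/streptomycin. 8×10^3 cells per well were left 18 h at 37 °C in 5% CO2. Medium was then replaced with fresh medium holding graded compound concentrations from 10 mM DMSO stocks. Cells were incubated 72 h and viability read by MTT. IC50 is the mean ± SEM from dose–response curves of at least three independent experiments.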

HeLa [3] = test: Induction of apoptosis in human HeLa cells assessed as reduction in Mcl-1 expression at 25 uM after 48 hrs by Western blot analysis; format: functional, cell-based
Summary of the method: (§2)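 HeLa cells treated 24 or 48 h at 25 µM, then lysed. 20 µg protein per lane was run on SDS-PAGE and transferred to PVDF. Membranes were probed 2 h at room temperature for cleaved caspase-9, caspase-3, cleaved PARP, Bcl-2, Mcl-1 or Bax, with peroxidase secondary antibody and ECL. β-Actin reprobe served as loading control.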

HeLa [4] = test: Induction of apoptosis in human HeLa cells assessed as reduction in Bcl-2 expression at 25 uM after 24 hrs by Western blot analysis; format: functional, cell-based; summary of the method: as §2
HeLa [5] = test: Induction of apoptosis in human HeLa cells assessed as late necrotic cells at 25 uM after 24 hrs using Annexin-V/PI staining by flow cytometry (reference value: 3.70 %); format: functional
HeLa [6] = test: Induction of apoptosis in human HeLa cells assessed as caspase 3 cleavage at 25 uM after 24 to 48 hrs by Western blot analysis; format: functional, cell-based; summary of the method: as §2
Jurkat [7] = test: Cell cycle arrest in human Jurkat cells assessed as accumulation at G2/M phase at 10 to 25 uM after 24 hrs by flow cytometry; format: functional, cell-based
Summary of the method: (§3)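 5×10^5 HeLa or Jurkat cells exposed to graded compound concentrations for 24 h. Cells were fixed in ice-cold 70% ethanol, lysed with RNase A/0.1% Triton X-100 buffer and stained with propidium iodide. DNA content was read by flow cytometry. Phase percentages are mean ± SEM of three independent experiments.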

HeLa [8] = test: Upregulation of cyclin B protein level in human HeLa cells at 25 uM after 24 hrs by Western blot analysis; format: functional, cell-based
HeLa [9] = test: Induction of apoptosis in human HeLa cells after 24 to 48 hrs using Annexin-V/PI staining by flow cytometry; format: functional, cell-based
HeLa [10] = test: Induction of apoptosis in human HeLa cells assessed as early apoptotic cells at 25 uM after 24 hrs using Annexin-V/PI staining by flow cytometry (reference value: 5.26 %); format: functional
CCRF-CEM = test: Antiproliferative activity against human CEM cells assessed as reduction in cell viability after 72 hrs by MTT assay; format: functional, cell-based
HeLa [11] = test: Induction of apoptosis in human HeLa cells assessed as mitochondrial membrane depolarization at 6.2 to 50 uM using JC-1 staining-based fluorescence assay; format: functional, cell-based; conditions: TDE = time-dependent effect
Summary of the method: (§4)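 Mitochondrial membrane potential was read with the JC-1 dye in HeLa cells after 24 or 48 h at graded concentrations. Data are mean ± SEM of three independent experiments.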

HeLa [12] = test: Induction of apoptosis in human HeLa cells assessed as caspase 9 cleavage at 25 uM after 24 to 48 hrs by Western blot analysis; format: functional, cell-based; summary of the method: as §2
HeLa [13] = test: Downregulation of phosphorylated form of cdc25c protein level in human HeLa cells at 25 uM after 24 hrs by Western blot analysis; format: functional, cell-based
Summary of the method: (§5)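 HeLa cells treated 24 or 48 h at 25 µM, then washed in PBS and lysed 30 min on ice. 20 µg protein per lane was resolved on 7.5–15% SDS-PAGE and blotted to PVDF. Blots were probed for cyclin B, p-cdc2 Tyr15, cdc25C and γH2A.X, with β-actin reprobe as loading control and ECL detection.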

HT-29 = test: Antiproliferative activity against human HT-29 cells assessed as reduction in cell viability after 72 hrs by MTT assay; format: functional, cell-based; conditions: HT-29, 72 h; summary of the method: as §1
PBL [14] = test: Cytotoxicity against PHA-stimulated human PBLs assessed as reduction in cell growth; format: cell-based
Summary of the method: (§6)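 Peripheral blood lymphocytes from healthy donors, tested either resting (no PHA) or PHA-stimulated. Value is the concentration reducing cell growth by 50%, mean ± SEM of three separate experiments.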

HeLa [15] = test: Downregulation of cdc25c protein level in human HeLa cells at 25 uM after 24 hrs by Western blot analysis; format: functional, cell-based; conditions: in the assay text read “after 48 hrs” for “after 24 hrs”; summary of the method: as §5
HeLa [16] = test: Induction of apoptosis in human HeLa cells at 6.2 to 50 uM using Annexin-V/PI staining by flow cytometry; format: functional, cell-based; conditions: TDE = time-dependent effect
HeLa [17] = test: Induction of apoptosis in human HeLa cells assessed as ROS production at 6.2 to 50 uM after 24 to 48 hrs using H2-DCFDA -based flow cytometry relative to control; format: functional, cell-based
Summary of the method: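 HeLa cells incubated 24 or 48 h at the indicated concentrations, stained with H2-DCFDA and analysed by flow cytometry. Data are mean ± SEM of three independent experiments.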

HeLa [18] = test: Antiproliferative activity against human HeLa cells assessed as reduction in cell viability after 72 hrs by MTT assay; format: functional, cell-based; summary of the method: as §1
HeLa [19] = test: Induction of apoptosis in human HeLa cells assessed as reduction in Mcl-1 expression at 25 uM after 24 hrs by Western blot analysis; format: functional, cell-based; summary of the method: as §2
HeLa [20] = test: Cell cycle arrest in human HeLa cells assessed as accumulation at G2/M phase at 25 uM after 24 hrs by flow cytometry; format: functional; summary of the method: as §3
LoVo = test: Antiproliferative activity against human LoVo cells assessed as reduction in cell viability after 72 hrs by MTT assay; format: functional, cell-based
Tubulin [21] = molecular target: T1, Tubulin (Bos taurus, UniProt Q6B856+Q862L2+Q862F3); test: Inhibition of bovine brain tubulin assessed as extent of assembly preincubated for 15 mins by turbidimetry
Summary of the method: (§7)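 Bovine brain tubulin at 10 µM (1.0 mg/mL) in 0.8 M monosodium glutamate pH 6.6 with 4% DMSO and varying compound was preincubated 15 min at 30 °C, then chilled. GTP was added to 0.4 mM final and the temperature jumped from 0 to 30 °C. Turbidity was followed at 350 nm, scoring either maximum rate or extent of assembly at 20 min.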

[22] = Antiproliferative activity against human SEM cells assessed as reduction in cell viability after 72 hrs by MTT assay; format: functional, cell-based; summary of the method: as §1
Jurkat [23] = test: Cell cycle arrest in human Jurkat cells assessed as accumulation at G2/M phase after 24 hrs by flow cytometry; format: functional, cell-based; summary of the method: as §3
Tubulin [24] = molecular target: T1, Tubulin; test: Inhibition of bovine brain tubulin assessed as rate of assembly preincubated for 15 mins by turbidimetry; summary of the method: as §7
HeLa [25] = test: Induction of DNA damage in human HeLa cells assessed as increase in phosphorylated form of histone gamma-H2A.X level at 25 uM after 24 hrs by Western blot analysis; format: functional, cell-based; summary of the method: as §5
HeLa [26] = test: Upregulation of aurora kinase A protein level in human HeLa cells at 25 uM after 24 hrs by Western blot analysis; format: functional, cell-based
IGROV-1 = test: Antiproliferative activity against human IGROV1 cells assessed as reduction in cell viability after 72 hrs by MTT assay; format: functional, cell-based; conditions: IGROV-1, 72 h; summary of the method: as §1
HeLa [27] = test: Cell cycle arrest in human HeLa cells assessed as accumulation at G2/M phase at 10 to 25 uM after 24 hrs by flow cytometry; format: functional, cell-based; summary of the method: as §3
HeLa [28] = test: Induction of apoptosis in human HeLa cells assessed as PARP cleavage at 25 uM after 24 to 48 hrs by Western blot analysis; format: functional, cell-based; summary of the method: as §2
PBL [29] = test: Cytotoxicity against resting human PBLs assessed as reduction in cell growth; format: cell-based; summary of the method: as §6
HeLa [30] = test: Cell cycle arrest in human HeLa cells assessed as accumulation at G2/M phase after 24 hrs by flow cytometry; format: functional, cell-based; summary of the method: as §3
HeLa [31] = test: Upregulation of cdc25c protein level in human HeLa cells at 25 uM after 24 hrs by Western blot analysis; format: functional, cell-based
HeLa [32] = test: Induction of apoptosis in human HeLa cells assessed as mitochondrial membrane depolarization after 24 to 48 hrs using JC-1 staining-based fluorescence assay; format: functional, cell-based; summary of the method: as §4
Jurkat [33] = test: Antiproliferative activity against human Jurkat cells assessed as reduction in cell viability after 72 hrs by MTT assay; format: functional, cell-based; summary of the method: as §1
HeLa [34] = test: Induction of apoptosis in human HeLa cells assessed as late apoptotic cells at 25 uM after 24 hrs using Annexin-V/PI staining by flow cytometry (reference value: 4.31 %); format: functional
HeLa [35] = test: Induction of apoptosis in human HeLa cells assessed as reduction in Bcl-2 expression at 25 uM after 48 hrs by Western blot analysis; format: functional, cell-based; summary of the method: as §2
Tubulin [36] = molecular target: T1, Tubulin; test: Displacement of [3H]colchicine from bovine brain tubulin assessed as rate of assembly after 10 mins by liquid scintillation counting
Tubulin (Bos taurus) = Tubulin (Bos taurus) (UniProt Q6B856+Q862L2+Q862F3); test: Displacement of [3H]colchicine from bovine brain tubulin at 500 uM after 10 mins by liquid scintillation counting

COc1ccc2c(c1OC)C(=O)O[C@@H]2[C@H]1c2c(c(-c3ccccc3)c3c(c2OC)OCO3)CCN1C
viability at 25 µM (HeLa [1]): 7.53%
IC50 [2]: 2.4 µM
Activity (HeLa [3]): Active
Activity (HeLa [4]): inactive
Activity (HeLa [5]): 18.1%
Activity (HeLa [6]): Active
Activity (Jurkat [7]): Active
Activity (HeLa [8]): Active
Activity (HeLa [9]): Dose-dependent effect
Activity (HeLa [10]): 15.9%
IC50 (CCRF-CEM): 5.2 µM
Activity (HeLa [11]): tde
Activity (HeLa [12]): Active
Activity (HeLa [13]): Active
IC50 (HT-29): 36.5 µM
IC50 (PBL [14]): 54.9 µM
Activity (HeLa [15]): Active
Activity (HeLa [16]): tde
Activity (HeLa [17]): Active
IC50 (HeLa [18]): 7.4 µM
Activity (HeLa [19]): Active
Activity (HeLa [20]): >80%
IC50 (LoVo): 42.8 µM
IC50 (Tubulin [21]): > 400 µM
IC50 [22]: 3.2 µM
Activity (Jurkat [23]): Dose-dependent effect
IC50 (Tubulin [24]): > 400 µM
Activity (HeLa [25]): Active
Activity (HeLa [26]): Active
IC50 (IGROV-1): 68.1 µM
Activity (HeLa [27]): Active
Activity (HeLa [28]): Active
IC50 (PBL [29]): > 200 µM
Activity (HeLa [30]): Dose-dependent effect
Activity (HeLa [31]): Active
Activity (HeLa [32]): Dose-dependent effect
IC50 (Jurkat [33]): 5.4 µM
Activity (HeLa [34]): 18.4%
Activity (HeLa [35]): Active
IC50 (Tubulin [36]): > 400 µM
inhibition (Tubulin (Bos taurus)): 14%
